Assay results from different studies.
Protocols differ between the studies behind these lines.
Target: MAP kinase-activated protein kinase 3 (MAPKAPK3, Homo sapiens, UniProt Q16644)

Structure (SMILES)	test	setting	endpoint	result
COc1cc(Nc2cnc(C#N)c(O[C@H](C)CN(C)C)n2)ncc1-c1cnn(C)c1	enzyme activity, inhibitor, radiometric	1 µM	remaining activity	96%
CN1CC(Oc2cnc(C#N)cc2-c2ccn3nc(NC(=O)C4CC4)cc3c2)C1	enzyme activity, inhibitor	1 µM	inhibition	-1%
CCN(CC)CCNC(=O)c1c(C)[nH]c(/C=C2\C(=O)Nc3ccc(F)cc32)c1C	enzyme activity, inhibitor	10 µM	inhibition	6%
COc1cccc2c(NCc3ccccc3)nc(-n3c(N)nc4ccccc43)nc12	target engagement in cells, inhibitor, chemoproteomics	20 mM	inhibition	-7.4%
FC(F)(F)Oc1cccc(-c2cnc3ccc(-c4ccncc4)nn23)c1	enzyme activity, inhibitor, radiometric	1 µM	activity vs control	107%
N#CCCc1ccc2c(c1)-c1[nH]c3ccc([N+](=O)[O-])cc3c1CC(=O)N2	cell-free assay	0.5 µM	remaining signal	96.8%
c1ccc(CNc2nc(N3CCOc4ccccc43)nc3c2CCCC3)cc1	target engagement in cells, inhibitor, chemoproteomics	20 mM	inhibition	-11.1%
CC(C)(C)c1nc(-c2cccc(NS(=O)(=O)c3c(F)cccc3F)c2F)c(-c2ccnc(N)n2)s1	enzyme activity, inhibitor, radiometric	1 µM	remaining activity	92%
Oc1cccc(-c2nc(N3CCOCC3)c3oc4ncccc4c3n2)c1	enzyme activity, inhibitor	10 µM	remaining activity	100%
Cc1ccc(Nc2nccc(N(C)c3ccc4c(C)n(C)nc4c3)n2)cc1S(N)(=O)=O	enzyme activity, inhibitor	0.3 µM	inhibition	-8%
COc1cc2ncnc(Nc3ccc(Oc4ccccc4)c(C)c3C)c2cc1OC	enzyme activity, inhibitor	1 µM	inhibition	-14%
CCCOc1ccc(OC)c(F)c1C(=O)c1ccc(C(=O)N[C@@H]2CNC[C@H]2NC(=O)c2ccc3[nH]ncc3c2)cc1	enzyme activity, inhibitor	10 µM	remaining activity	68%
Cc1ccc(NC(=O)c2ccc(C)c(C(F)(F)F)c2)cc1C#Cc1nn(C2CCC(O)CC2)c2ncnc(N)c12 (stereo not drawn)	cell-free assay	10 µM	remaining signal	96%
COc1cc(/C=C/C(=O)CC(=O)/C=C/c2ccc(O)c(OC)c2)ccc1O	enzyme activity, inhibitor	1 µM	activity vs control	76%
CC/C(=N\NC(=O)NCc1cccc(O)c1)c1ccc(O)c(C)c1O	enzyme activity, inhibitor	0.1 µM	inhibition	-6%
CNC(=O)c1cc(Oc2ccc(NC(=O)Nc3ccc(Cl)c(C(F)(F)F)c3)cc2)ccn1	enzyme activity, inhibitor	0.3 µM	inhibition	-3%
O=C(Nc1cnn(-c2csc(C(=O)NC3COC3)c2)c1)Nc1ccccc1Cl	enzyme activity, inhibitor	5 µM	remaining activity	83.5%
CCOc1cc(-c2nncn2C)ccc1Nc1ncc2cc(C)nc(NCC(C)(C)C)c2n1	enzyme activity, inhibitor, FRET	1 µM	inhibition	< 15%
